T1: Phenylethanolamine N-methyltransferase (Bos taurus, UniProt P10938)
T1 sequence (P10938 whole entry): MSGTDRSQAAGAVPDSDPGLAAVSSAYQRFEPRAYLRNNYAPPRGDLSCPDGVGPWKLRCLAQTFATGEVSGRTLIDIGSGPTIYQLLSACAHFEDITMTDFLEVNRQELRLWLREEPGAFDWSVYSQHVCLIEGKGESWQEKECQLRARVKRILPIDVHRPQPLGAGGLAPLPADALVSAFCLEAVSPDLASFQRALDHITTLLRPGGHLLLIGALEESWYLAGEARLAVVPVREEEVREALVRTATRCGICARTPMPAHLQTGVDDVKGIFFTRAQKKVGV

B1: Phenylethanolamine N-methyltransferase (Bos taurus), P10938 (protein)
chain: MSGTDRSQAAGAVPDSDPGLAAVSSAYQRFEPRAYLRNNYAPPRGDLSCPDGVGPWKLRCLAQTFATGEVSGRTLIDIGSGPTIYQLLSACAHFEDITMTDFLEVNRQELRLWLREEPGAFDWSVYSQHVCLIEGKGESWQEKECQLRARVKRILPIDVHRPQPLGAGGLAPLPADALVSAFCLEAVSPDLASFQRALDHITTLLRPGGHLLLIGALEESWYLAGEARLAVVPVREEEVREALVRTATRCGICARTPMPAHLQTGVDDVKGIFFTRAQKKVGV

Experiments:
[1] = target: T1, Phenylethanolamine N-methyltransferase; assay: (§1) In vitro binding affinity of compound towards bovine adrenal phenylethanolamine N-methyl-transferase (PNMT)
Method in brief: (§2)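 Bovine adrenal PNMT, purified through the isoelectric precipitation step, tested in a radiochemical methylation assay with isoamyl alcohol/toluene extraction. For substrates, Km came from at least five concentrations of the variable substrate. For inhibitors, Ki came from at least three inhibitor concentrations, with phenylethanolamine as the variable substrate.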

[2] = Ratio expressed as 100x Vmax/Km; format: ADME
Method in brief: (§3)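 Substrate kinetics used bovine adrenal PNMT, purified through the isoelectric precipitation step, in a radiochemical methylation assay with isoamyl alcohol/toluene extraction. At least five concentrations of the variable substrate gave Km and Vmax. Vmax is in nmol product per mg protein per min, and the ratio is 100 × Vmax/Km.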

[3] = Vmax of compound was determined; format: ADME; method in brief: as §3
[4] = substrate: C[C@H](N)[C@H](O)c1ccccc1; assay: as §1; method in brief: as §2
[5] = substrate: N[C@H]1CCc2ccccc2[C@H]1O; assay: as §1; method in brief: as §2

Molecule | Ki [1] [µM] | Ratio [2] | Vmax [3] [nM/mg/min] | other results
N[C@H]1CCc2ccccc2C1 | 4.1 |  |  | 
N[C@@H]1CCc2ccccc2C1O (single isomer, unassigned) |  | 0.062 | 0.12 | 
N[C@@H]1CCc2ccccc2[C@@H]1O (racemic) |  |  | 0.15 | 
C[C@H](N)[C@@H](O)c1ccccc1 [CATHINE] | 3700 |  |  | 
N[C@@H]1CCc2ccccc2[C@@H]1O | 293 |  |  | 
C[C@@H](N)[C@H](O)c1ccccc1 | 2440 |  |  | 
NC[C@@H](O)c1ccccc1 |  | 0.96 | 0.92 | 
N[C@@H]1CCc2ccccc2C1 | 10 |  |  | 
C[C@@H](N)[C@@H](O)c1ccccc1 [(1S,2R)-PHENYLPROPANOLAMINE] | 2980 |  |  | 
C[C@H](N)[C@H](O)c1ccccc1 [(1R,2S)-PHENYLPROPANOLAMINE] |  | 0.017 | 0.22 | 
N[C@H]1CCc2ccccc2[C@@H]1O | 4.6 |  |  | 
N[C@H]1CCc2ccccc2[C@H]1O |  | 3.6 | 0.16 | 
NC[C@H](O)c1ccccc1 |  | 1.7 | 4.85 | 
B1 |  |  |  | Km [4]: 1310 µM; Km [5]: 4.5 µM

— ChEMBL document CHEMBL1123984, “Stereochemical aspects of phenylethanolamine analogues as substrates of phenylethanolamine N-methyltransferase” (J Med Chem, 1988)
